Experimental data: ChEMBL document CHEMBL1149852, “Antimycobacterial serratamolides and diacyl peptoglucosamine derivatives from Serratia sp” (2008)
In brackets after ≈: the same amount, converted by molar mass.

Key:
Type in all cases: functional
[1] = test system: Mycolicibacterium diernhoferi; test: Antimycobacterial activity against Mycobacterium diernhoferi
In short: (§1)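 Broth microdilution MIC. Purified compound given as serial 2-fold dilutions in Mueller-Hinton broth in 96-well plates. Inoculum made by scraping colonies from EBS agar plates (EBS: casein peptone 0.5%, glucose 0.5%, meat/yeast extract 0.1% each, 50 mM HEPES, pH 7.0) into EBS medium, then added to 5 × 10^5 CFU/mL. MIC taken as lowest concentration inhibiting 99% of inoculum.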

[2] = test system: Mycolicibacterium phlei; test: Antimycobacterial activity against Mycobacterium phlei; in short: as §1
[3] = test system: Mycolicibacterium smegmatis; test: Antimycobacterial activity against Mycobacterium smegmatis; in short: as §1

| MIC [1] | MIC [2] | MIC [3] | Compound |
| --- | --- | --- | --- |
| 180 µM (≈ 103 µg/mL) | 180 µM (≈ 103 µg/mL) | 180 µM (≈ 103 µg/mL) | CCCCCCCCCCCCCCC(=O)N[C@H](C(=O)O[C@H]1O[C@H](CO)[C@@H](O)[C@H](O)[C@H]1NC(=O)CCC)C(C)C |
| 180 µM (≈ 101 µg/mL) | 180 µM (≈ 101 µg/mL) | 180 µM (≈ 101 µg/mL) | CCCCCCCCCCCCCC(=O)N[C@H](C(=O)O[C@H]1O[C@H](CO)[C@@H](O)[C@H](O)[C@H]1NC(=O)CCC)C(C)C |
| 180 µM (≈ 105 µg/mL) | 180 µM (≈ 105 µg/mL) | 180 µM (≈ 105 µg/mL) | CCCCCCC/C=C\CCCCCCC(=O)N[C@H](C(=O)O[C@H]1O[C@H](CO)[C@@H](O)[C@H](O)[C@H]1NC(=O)CCC)C(C)C |
| 180 µM (≈ 92.6 µg/mL) | 180 µM (≈ 92.6 µg/mL) | 180 µM (≈ 92.6 µg/mL) | CCCCCCC[C@@H]1CC(=O)N[C@@H](CO)C(=O)O[C@H](CCCCCCC)CC(=O)N[C@@H](CO)C(=O)O1 [SERRATAMOLIDE A] |
| 180 µM (≈ 97.3 µg/mL) | 180 µM (≈ 97.3 µg/mL) | 180 µM (≈ 97.3 µg/mL) | CCCCCC/C=C\C[C@@H]1CC(=O)N[C@@H](CO)C(=O)O[C@H](CCCCCCC)CC(=O)N[C@@H](CO)C(=O)O1 [SERRATAMOLIDE B] |
| 180 µM (≈ 97.7 µg/mL) | 180 µM (≈ 97.7 µg/mL) | 180 µM (≈ 97.7 µg/mL) | CCCCCCCCC[C@@H]1CC(=O)N[C@@H](CO)C(=O)O[C@H](CCCCCCC)CC(=O)N[C@@H](CO)C(=O)O1 [SERRATAMOLIDE C] |
| 180 µM (≈ 95.2 µg/mL) | 180 µM (≈ 95.2 µg/mL) | 180 µM (≈ 95.2 µg/mL) | CCCCCCCC[C@@H]1CC(=O)N[C@@H](CO)C(=O)O[C@H](CCCCCCC)CC(=O)N[C@@H](CO)C(=O)O1 [SERRATAMOLIDE D] |
| 180 µM (≈ 87.6 µg/mL) | 180 µM (≈ 87.6 µg/mL) | 180 µM (≈ 87.6 µg/mL) | CCCCCCC[C@@H]1CC(=O)N[C@@H](CO)C(=O)O[C@H](CCCCC)CC(=O)N[C@@H](CO)C(=O)O1 [SERRATAMOLIDE E] |
| 180 µM (≈ 90.1 µg/mL) | 180 µM (≈ 90.1 µg/mL) | 180 µM (≈ 90.1 µg/mL) | CCCCCCC[C@@H]1CC(=O)N[C@@H](CO)C(=O)O[C@H](CCCCCC)CC(=O)N[C@@H](CO)C(=O)O1 [SERRATAMOLIDE F] |
